In the library only some 3.7% were active in any assay of this set; here they are far more common.
KCNK9 inh: KCNK9 potassium channel inhibitors, primary screen, HEK293 cells, thallium flux | 1.2% of 310,000 active | Potassium channel subfamily K member 9 (Homo sapiens), Q9NPC2 | B-score at 10 µM | FluxOR thallium flux fluorescence; stronger effect = lower value;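 active means ratio B-score over 3 SD below the library mean, with starting fluorescence within 5 SD of its mean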;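 further: negative B-score means less thallium flux so channel inhibition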
Target sequence (Q9NPC2 whole entry, looked up): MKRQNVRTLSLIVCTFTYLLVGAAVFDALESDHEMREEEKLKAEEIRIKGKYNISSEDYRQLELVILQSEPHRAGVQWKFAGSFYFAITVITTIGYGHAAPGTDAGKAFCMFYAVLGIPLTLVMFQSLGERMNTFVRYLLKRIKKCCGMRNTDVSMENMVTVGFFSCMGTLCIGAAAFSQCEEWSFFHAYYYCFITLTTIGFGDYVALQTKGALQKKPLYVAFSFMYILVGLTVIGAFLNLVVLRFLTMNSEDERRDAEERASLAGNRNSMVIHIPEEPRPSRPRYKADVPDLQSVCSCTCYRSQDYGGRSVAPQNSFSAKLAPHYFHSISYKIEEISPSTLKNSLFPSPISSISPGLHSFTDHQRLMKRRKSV
KCNQ1 pot: potentiators or activators of KCNQ1 channel, primary screen, cell-based, thallium flux, high-throughput; Potassium voltage-gated channel subfamily KQT member 1 (Homo sapiens), P51787; B-score at 10 µM; CHO-K1 KCNQ1, thallium flux FluxOR fluorescence; stronger effect = higher value; AID 2648, 2010; 0.35% of 310,000 active;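 active means fluorescence ratio B-score, a plate-corrected score, at least three library SD, with initial intensity B-score within 5 SD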
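assay system = KCNQ1-transfected CHO-K1 cells | medium = assay buffer with matched DMSO | probe or stimulus = depolarizing K+/Tl+ stimulus, K2SO4 and Tl2SO4 each 12.5 mM in 5x stock | dosing = single dose | incubation = dye 90 min, compound 20 min, room temperature | detection = kinetic FluxOR fluorescence, 10 s baseline plus 110 s post-stimulus | evaluation = ratio B score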
hERG protect: hERG rescue from dofetilide block, primary screen, cell-based, CHO-hERG, FluxOR thallium flux, dofetilide IC70 | dofetilide IC70 present | 0.51% of 310,000 active | activation (rescue from dofetilide block), less the hit threshold, % at 10 µM | AID 1511, 2009;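 active means activation above the mean of controls blocked by dofetilide plus 5 SD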;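 further: thallium influx through hERG after potassium depolarization seen as dye fluorescence rise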
Kir21 inh: inhibitors of mouse Kir2.1 inward-rectifier potassium channel; HEK293-Kir2.1, FluxOR thallium flux fluorescence; stronger effect = lower value; B-score at 10 µM; 0.85% of 310,000 active;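 active means fluorescence ratio B-score at or below minus 3 SD of library scores, with starting-brightness B-score within 2 SD, cut at about -4.2 in these data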;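 further: channel flux triggered by added potassium and thallium sulfate stimulus; B-score of peak minus minimum fluorescence over baseline after thallium stimulus; more negative B-score means stronger Kir2.1 block with less thallium influx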
KCNQ1 inh: inhibitors of human KCNQ1 channel, primary screen, cell-based, thallium flux, high-throughput | Potassium voltage-gated channel subfamily KQT member 1 (Homo sapiens), P51787 | 1.3% of 310,000 active | B-score at 10 µM | AID 2642, 2010 | CHO-K1 KCNQ1, FluxOR thallium flux fluorescence; stronger effect = higher value;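 active means compounds whose thallium flux B-score, printed positive for inhibition, exceeds three library SD while starting fluorescence stays within three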;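 further: channel opened by potassium depolarization with thallium stimulus after 20 min compound exposure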
KCNK3 inh: human KCNK3 channel inhibitors, primary screen, CHO cells, FluxOR thallium flux, B-score. Potassium channel subfamily K member 3 (Homo sapiens), O14649. FluxOR fluorescence; stronger effect = lower value. B-score at 10 µM. 0.84% of 340,000 active;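 active means B-score under library mean minus 4 SD, starting fluorescence ratio at most library mean plus 5 SD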;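 further: more negative B-score means stronger inhibition of thallium flux through KCNK3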
KCNK9 inh conf: KCNK9 potassium channel inhibitors, confirmation, HEK293 cells, thallium flux, duplicate; shares compounds with KCNK9 inh; FluxOR thallium flux fluorescence; inhibition, % at 10 µM; 43% of 4,900 active; AID 492992, 2010;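 active means thallium signal inhibited by more than 5 SD of the compound-free buffer control wells, on both duplicate plates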;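 further: 0% = assay buffer control wells without compound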
Kir21 sel: mouse Kir2.1 channel inhibition, confirmation, selectivity assay for KCNK9 modulator project, cell-based, HEK293, thallium flux; shares compounds with KCNK9 inh; 4% of 4,900 active; inhibition, % at 10 µM; Kir2.1 cells, FluxOR thallium flux fluorescence;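 active means thallium signal drop more than 5 SD beyond the mean of the no-compound control wells, seen in both duplicate plates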;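 further: signal is fluorescence rise after thallium addition divided by baseline fluorescence; plate controls were assay buffer only for no effect and full block by chlorpromazine control for full effect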
KCNK9 uninduced: thallium flux in non-induced HEK293 cells, confirmation, counter-screen for KCNK9 inhibitor project, cell-based, second counter screen, non-induced KCNK9-HEK293; shares compounds with KCNK9 inh; FluxOR thallium flux; inhibition, % at 10 µM; 40% of 4,900 active;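 active means thallium signal drop beyond 5 SD of the untreated control mean, on both duplicate plates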;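 further: plate controls were buffer only IC0 wells for no effect and SID17386958 at its maximal inhibitory level for full effect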
* marks the source's active call; other numbers are inactive results; i = inactive; · = no result given.

SMILES	KCNK9 inh	KCNQ1 pot	hERG protect	Kir21 inh	KCNQ1 inh	KCNK3 inh	KCNK9 inh conf	Kir21 sel	KCNK9 uninduced
CCN(CC)c1nc(C#N)nc(N(CC)CC)n1	i	i	-7.9	-0.41	i	i	i	i	i
O=C(O)c1ccccc1C(=O)N1N=C(c2ccccc2)CC1c1ccccc1O (stereo unspecified)	-8.34*	i	-9.8	0.02	i	i	42.0%*	i	i
CCC(C)c1ccc(NC(=O)NCc2cccnc2)cc1 (stereo unspecified)	i	i	-9.0	1.28	i	i	·	·	·
Cc1cccc2nc(CSCc3ccco3)cn12	i	i	-7.0	0.13	i	i	·	·	·
O=C(Nc1cccc(Cl)c1)C1C2CCC3C(CCC21)C3(Cl)Cl (stereo unspecified)	i	i	-15.4	-0.86	i	i	i	i	i
COc1ccc(CCC(C)NCc2cc(OC)cc(OC)c2)cc1 (stereo unspecified)	i	i	-2.2	-3.93	i	i	·	·	·
COc1cccc(NC(=O)N2CCN(c3nc(-c4cccc(OC)c4)cs3)CC2)c1	i	i	-15.9	2.04	i	i	·	·	·
COc1ccccc1CNC(=S)NCCc1ccccc1	i	i	-4.2	-3.47	i	i	·	·	·
NS(=O)(=O)c1ccc(NC(=O)CNC(=O)c2ccc3c(c2)OCO3)cc1	·	·	·	·	·	i	·	·	·
O=C(CCC(=O)c1ccc(Oc2ccccc2)cc1)Nc1cccc(Cl)c1Cl	i	i	-16.0	0.06	i	i	i	i	26.5%*
CN(Cc1ccon1)C(=O)C1CCN(C2CCN(CCCc3ccccc3)CC2)CC1	i	i	-5.6	-0.31	i	i	·	·	·
CCC(=O)N1c2ccccc2[C@@H](N(C(C)=O)c2ccccc2)C[C@H]1C	i	i	-8.3	-1.08	i	i	·	·	·
Cc1cc(Nc2ccccc2)nn1C(=O)c1ccc([N+](=O)[O-])cc1	i	i	-2.3	1.42	i	i	·	·	·
O=C(NCCS(=O)(=O)c1ccc(Br)cc1)c1ccccc1	i	i	-1.7	-1.63	i	i	·	·	·
COc1ccc(NC(=O)c2ccco2)cc1NC(=O)c1ccccc1	i	i	-12.1	1.51	i	i	·	·	·
O=C(NCCCN1CCOCC1)c1sc2cc([N+](=O)[O-])ccc2c1Cl	i	i	3.8	-1.87	i	i	i	i	i
O=C(/C=C/c1cnc2ccccc2n1)NC12CC3CC(CC(C3)C1)C2	i	i	-14.0	0.4	i	i	·	·	·
N#Cc1cc([N+](=O)[O-])ccc1NC(=O)COC(=O)C12CC3CC(CC(C3)C1)C2	i	i	-10.9	2.01	i	·	·	·	·
COc1ccc(NC(=O)C2CC(=O)N(c3ccccc3C)C2)c(OC)c1 (stereo unspecified)	i	i	-8.3	1.96	i	i	·	·	·
CC1=C(C(=O)OC(C)C)C(c2cccc(F)c2)N2C(=O)C(C)SC2=N1 (stereo unspecified)	-12.6*	i	-14.3	-0.61	i	i	55.5%*	i	54.5%*
O=C(NCc1cccc(Cl)c1)c1ccc(CS(=O)Cc2ccccc2Cl)o1 (stereo unspecified)	i	i	-3.9	-0.34	i	i	·	·	·
COc1ccc(OC)c(C(C[N+](=O)[O-])c2c(C)cc3ccccn23)c1 (stereo unspecified)	-17.3*	i	-10.3	0.24	i	i	58.0%*	i	28.5%*
CCn1c(SC(C)C(=O)Nc2ccc3c(c2)OCCO3)nnc1C1CC1 (stereo unspecified)	·	·	·	·	·	i	·	·	·
CCOC(=O)C1=C(C)N=C2SC(C)C(=O)N2C1c1cccc(F)c1 (stereo unspecified)	-16.6*	i	-13.9	-0.02	6*	i	64.5%*	i	60.5%*
CC(C)CCNC(=O)c1onc(CSc2ccccc2)c1C(=O)NCCC(C)C	i	i	-5.8	-0.77	i	i	i	i	i
SMILES	KCNK9 inh	KCNQ1 pot	hERG protect	Kir21 inh	KCNQ1 inh	KCNK3 inh	KCNK9 inh conf	Kir21 sel	KCNK9 uninduced
CCn1c(SCC(=O)N(C)C)nc2cc(S(=O)(=O)N3CCCCC3)ccc21	i	i	-9.1	1.97	i	i	·	·	·
Nc1nc(-c2cccs2)c(-c2cccs2)s1	-8.8*	i	-12.6	-1.47	i	i	44.0%*	i	i
O=Cc1cc(N=Nc2cccc(C(=O)O)c2)ccc1O	i	i	-17.1	1.45	i	i	·	·	·
Cc1c(C)c2ccc(OC(C)C(=O)NCc3ccccn3)cc2oc1=O (stereo unspecified)	i	i	-4.5	-0.57	i	i	·	·	·
O=S(=O)(c1ccccc1)N1CCN(Cc2cccc(Br)c2)CC1	i	i	-5.9	1.24	i	i	·	·	·
CCOC(=O)Cn1nc(C)c(NC(=O)COc2ccc(OC)cc2)c1C	i	i	-4.7	1.31	i	i	·	·	·
COC(=O)C(C)N(C(=O)c1cccc2ccccc12)c1c(C)cccc1C (stereo unspecified)	-12.1*	i	-8.5	-1.9	i	i	52.0%*	i	32.5%*
O=C(Cc1cccc2ccccc12)N/N=C/c1ccc2cccc(O)c2n1	i	i	-6.8	0.83	i	i	·	·	·
O=C1NC(=S)NC(=O)C1Nc1ccc(Cl)cc1	·	·	·	·	·	i	·	·	·

Source: PubChem
